Experimental data taken from ChEMBL document CHEMBL1275419, “The thymidine-dependent small-colony-variant phenotype is associated with hypermutability and antibiotic resistance in clinical Staphylococcus aureus isolates” (Antimicrob Agents Chemother, 2008).
Active and inactive are the calls of the source. No cut-off for these calls is given here.

Experiments:
Format in all cases: functional, organism-based
[1] = tested on: Staphylococcus aureus; experiment: Antibacterial activity against normal-colony variant Staphylococcus aureus derived from non cystic fibrosis patient assessed as resistant isolates at 37 degC after 24 hrs by disk diffusion method
Procedure, shortened: (§1)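 Disk diffusion per CLSI guidelines (fosfomycin per French CA-SFM guidelines). NCV isolates tested on plain Mueller-Hinton agar and incubated 24 h at 37°C. Isolates scored susceptible or resistant per agent.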

[2] = tested on: Staphylococcus aureus; experiment: Antibacterial activity against normal-colony variant Staphylococcus aureus derived from cystic fibrosis patient assessed as resistant isolates at 37 degC after 24 hrs by disk diffusion method; procedure, shortened: as §1
[3] = tested on: Staphylococcus aureus; experiment: Antibacterial activity against thymidine-dependent small-colony variant Staphylococcus aureus derived from cystic fibrosis patient assessed as resistant isolates at 37 degC after 24 hrs by disk diffusion method
Procedure, shortened: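 Disk diffusion per CLSI guidelines (fosfomycin per French CA-SFM guidelines). Thymidine-dependent SCVs cannot grow without thymidine, so they were tested on Mueller-Hinton agar with 5% defibrinated sheep blood and incubated 24 h at 37°C. Isolates scored susceptible or resistant per agent.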

| Compound | Activity [1] | Activity [2] | Activity [3] |
| --- | --- | --- | --- |
| C[C@@H]1O[C@@H]1P(=O)(O)O | Active | Active | inactive |
| CC[C@H]1OC(=O)[C@H](C)[C@@H](O[C@H]2C[C@@](C)(OC)[C@@H](O)[C@H](C)O2)[C@H](C)[C@@H](O[C@@H]2O[C@H](C)C[C@H](N(C)C)[C@H]2O)[C@](C)(O)C[C@@H](C)C(=O)[C@H](C)[C@@H](O)[C@]1(C)O | Active | Active | inactive |
| O=C(O)c1cn(C2CC2)c2cc(N3CCNCC3)c(F)cc2c1=O | Active | Active | inactive |
| CO[C@H]1/C=C/O[C@@]2(C)Oc3c(C)c(O)c4c(O)c(c(/C=N/N5CCN(C)CC5)c(O)c4c3C2=O)NC(=O)/C(C)=C\C=C\[C@H](C)[C@H](O)[C@@H](C)[C@@H](O)[C@@H](C)[C@H](OC(C)=O)[C@@H]1C | Active | Active | inactive |
| GENTAMICIN | Active | Active | inactive |
